The source made the active and inactive calls. The rule behind the calls is not given here.
How the values were obtained:
A2780 [1] = assay: Cytotoxicity against human A2780AD cells assessed as inhibition of cell growth measured after 48 hrs by MTT assay; type: functional, cell-based; conditions: A2780, 48 h
Method in brief: (§1)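 MTT assay. Cells were exposed for 48 h to increasing concentrations of compound. Ovarian A2780 was paired with its P-gp-overexpressing A2780AD counterpart, and HeLa with HeLa β3, which overexpresses the tubulin β3 isotype. IC50 is the mean ± SD of three independent experiments.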

SCC-4 [2] = assay: Induction of apoptosis in human SCC-4 cells assessed as increase in apoptotic cells at 2 uM after 48 hrs by Annexin V-FITC/PI staining based flow cytometry method; type: functional, cell-based
Method in brief: (§2)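 SCC4 cells were treated at 0.5 or 2 μM for 48 h, then stained with Annexin V/PI and analysed by flow cytometry. Data are mean ± SEM of three independent experiments, with an unpaired one-tailed t-test versus vehicle.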

[3] = target: Nuclear factor NF-kappa-B complex (Homo sapiens) (UniProt Q00653+P19838+Q04206); assay: Inhibition of NF-kappaB phosphorylation in human HL-60 cells at 10 uM measured after 2 hrs by Immunoblotting analysis; type: cell-based
Nuclear factor NF-kappa-B complex (Homo sapiens), sequence (P19838 whole entry, looked up): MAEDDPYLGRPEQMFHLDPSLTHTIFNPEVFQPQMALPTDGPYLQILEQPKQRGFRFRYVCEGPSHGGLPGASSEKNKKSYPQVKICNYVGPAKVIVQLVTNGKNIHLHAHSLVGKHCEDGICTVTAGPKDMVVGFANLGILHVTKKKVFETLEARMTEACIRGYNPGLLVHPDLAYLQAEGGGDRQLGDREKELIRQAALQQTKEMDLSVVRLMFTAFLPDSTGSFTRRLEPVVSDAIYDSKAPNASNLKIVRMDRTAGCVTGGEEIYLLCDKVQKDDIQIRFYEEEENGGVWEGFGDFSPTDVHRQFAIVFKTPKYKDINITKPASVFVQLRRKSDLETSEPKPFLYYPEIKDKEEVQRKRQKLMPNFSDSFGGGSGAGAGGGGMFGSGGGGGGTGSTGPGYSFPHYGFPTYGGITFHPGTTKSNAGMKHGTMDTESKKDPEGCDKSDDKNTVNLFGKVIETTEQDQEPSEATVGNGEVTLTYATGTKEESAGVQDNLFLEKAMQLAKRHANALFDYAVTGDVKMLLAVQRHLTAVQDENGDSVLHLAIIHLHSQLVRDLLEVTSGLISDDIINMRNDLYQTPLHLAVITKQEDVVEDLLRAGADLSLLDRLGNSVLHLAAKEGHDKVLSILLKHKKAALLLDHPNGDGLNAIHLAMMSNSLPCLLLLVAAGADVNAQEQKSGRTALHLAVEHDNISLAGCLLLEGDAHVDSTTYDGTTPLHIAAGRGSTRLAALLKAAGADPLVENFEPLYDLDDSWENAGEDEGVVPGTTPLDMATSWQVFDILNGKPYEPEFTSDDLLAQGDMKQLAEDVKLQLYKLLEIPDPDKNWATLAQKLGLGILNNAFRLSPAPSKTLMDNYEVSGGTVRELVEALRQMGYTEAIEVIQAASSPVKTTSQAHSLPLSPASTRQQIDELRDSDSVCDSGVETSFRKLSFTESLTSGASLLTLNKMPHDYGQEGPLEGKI
Nuclear factor NF-kappa-B complex (Homo sapiens), sequence (Q00653 whole entry, looked up): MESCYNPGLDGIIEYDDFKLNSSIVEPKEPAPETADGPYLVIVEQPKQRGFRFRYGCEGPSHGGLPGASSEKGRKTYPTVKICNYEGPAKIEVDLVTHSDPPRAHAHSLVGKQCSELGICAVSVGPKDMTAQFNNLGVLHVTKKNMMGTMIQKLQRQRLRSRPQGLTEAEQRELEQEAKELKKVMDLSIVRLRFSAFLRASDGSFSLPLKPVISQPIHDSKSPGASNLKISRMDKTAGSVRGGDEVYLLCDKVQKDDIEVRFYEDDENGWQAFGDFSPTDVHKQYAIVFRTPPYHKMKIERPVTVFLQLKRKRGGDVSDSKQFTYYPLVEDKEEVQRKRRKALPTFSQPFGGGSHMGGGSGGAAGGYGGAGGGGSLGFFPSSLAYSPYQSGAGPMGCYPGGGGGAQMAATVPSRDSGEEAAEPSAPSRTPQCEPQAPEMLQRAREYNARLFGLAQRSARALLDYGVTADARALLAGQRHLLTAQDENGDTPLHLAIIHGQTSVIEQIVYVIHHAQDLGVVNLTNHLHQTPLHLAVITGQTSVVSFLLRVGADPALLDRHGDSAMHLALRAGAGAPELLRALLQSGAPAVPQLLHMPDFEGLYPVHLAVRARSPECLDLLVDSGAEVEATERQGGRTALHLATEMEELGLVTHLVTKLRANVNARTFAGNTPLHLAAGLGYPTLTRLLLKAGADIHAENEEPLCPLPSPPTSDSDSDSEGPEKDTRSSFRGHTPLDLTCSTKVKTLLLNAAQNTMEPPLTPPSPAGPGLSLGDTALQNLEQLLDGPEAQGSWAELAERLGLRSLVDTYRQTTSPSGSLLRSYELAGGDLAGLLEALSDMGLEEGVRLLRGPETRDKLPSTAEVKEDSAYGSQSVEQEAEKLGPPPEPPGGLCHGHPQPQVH
Nuclear factor NF-kappa-B complex (Homo sapiens), sequence (Q04206 whole entry, looked up): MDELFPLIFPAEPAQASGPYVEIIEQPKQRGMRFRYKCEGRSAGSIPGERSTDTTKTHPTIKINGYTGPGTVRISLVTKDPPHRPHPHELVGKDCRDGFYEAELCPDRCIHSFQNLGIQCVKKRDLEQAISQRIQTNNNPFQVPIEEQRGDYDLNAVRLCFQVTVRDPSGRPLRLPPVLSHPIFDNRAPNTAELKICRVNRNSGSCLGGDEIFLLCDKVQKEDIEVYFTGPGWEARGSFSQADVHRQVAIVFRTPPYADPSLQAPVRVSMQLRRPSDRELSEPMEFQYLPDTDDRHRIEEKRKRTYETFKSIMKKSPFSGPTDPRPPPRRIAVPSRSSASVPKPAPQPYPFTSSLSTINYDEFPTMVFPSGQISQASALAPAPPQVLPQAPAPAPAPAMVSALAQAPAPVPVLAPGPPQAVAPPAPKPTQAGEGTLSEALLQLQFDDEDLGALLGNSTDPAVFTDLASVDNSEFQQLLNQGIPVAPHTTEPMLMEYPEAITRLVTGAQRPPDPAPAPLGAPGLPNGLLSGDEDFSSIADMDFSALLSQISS
Method in brief: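 HL-60 cells were treated at 10 μM or with DMSO vehicle for 2 h. Phospho-NF-κB and phospho-Erk1/2 were immunoblotted and quantified by densitometry relative to β-tubulin. Data are mean ± SD (n = 2), analysed by one-way ANOVA.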

HL-60 [4] = assay: Induction of autophagy in human HL-60 cells assessed as increase in LC3-II protein level at 10 uM in presence of chloroquine […] by Immunoblotting analysis; type: functional, cell-based
KYSE-520 cell line [5] = assay: Induction of apoptosis in human KYSE520 cells assessed as increase in apoptotic cells at 3 to 10 uM after 72 hrs by Annexin V-FITC/PI staining based flow cytometry method; type: functional, cell-based; conditions: dose 3-10 µM
Method in brief: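 KYSE-520 cells were treated at 3 and 10 μM for 72 h, then analysed by flow cytometry after Annexin V/PI dual staining.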

[6] = Cytotoxicity against human TR146 cells assessed as reduction in cell viability measured after 48 hrs by alamar blue viability assay; type: functional, cell-based; conditions: TR146, 48 h
Method in brief: (§3)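 Oral squamous carcinoma cells were exposed for 48 h to at least 8 increasing concentrations. Viability was read by AlamarBlue. IC50 is the concentration that halves viability, taken as the mean ± SD of at least three independent experiments.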

[7] = Cytotoxicity against human Primary oral epithelial cells assessed as inhibition of cell growth measured after 24 hrs by neutral red uptake assay; type: toxicity, cell-based
Method in brief: (§4)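 Neutral red uptake viability test. NIH3T3 fibroblasts or primary human oral epithelial cells were exposed to compound at 0.1 to 120 μM. EC50 was derived, with SD below 5%.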

Tubulin (Homo sapiens) = Tubulin (Homo sapiens) (UniProt P68371+Q9H4B7+P0DPH7+P68366+Q13509+Q71U36+P04350+Q3ZCM7+P07437+P68363+Q9BQE3+Q6PEY2+Q13885+Q9BVA1+Q9BUF5); assay: Binding affinity to microtubule polymerization (unknown origin) assessed as formation of microtubule at 27.5 uM measured for 2 hrs by plate reader method; type: protein-complex assay
Method in brief: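 25 μM tubulin in GAB buffer with compound at 27.5 μM or DMSO vehicle; podophyllotoxin 27.5 μM as destabiliser control. Polymerisation started by raising temperature from 4 to 37 °C at time 0; microtubule formation followed as absorbance increase over time.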

SCC-4 [8] = assay: Cytotoxicity against human SCC-4 cells assessed as reduction in cell viability measured after 48 hrs by alamar blue viability assay; type: functional, cell-based; conditions: SCC-4, 48 h; method in brief: as §3
[9] = Induction of Pro-apoptosis in human HL-60 cells assessed as increase in apoptotic cells at 10 uM after 48 hrs by Annexin-V/PI-staining based flow cytometry; type: functional
SCC-4 [10] = assay: Induction of apoptosis in human SCC-4 cells assessed as increase in apoptotic cells at 0.5 uM after 48 hrs by Annexin V-FITC/PI staining based flow cytometry method; type: functional, cell-based; method in brief: as §2
A2780 [11] = assay: Cytotoxicity against human A2780 cells assessed as inhibition of cell growth measured after 48 hrs by MTT assay; type: functional, cell-based; conditions: A2780, 48 h; method in brief: as §1
HeLa [12] = assay: Cytotoxicity against human HeLa cells overexpressing tubulin beta3 assessed as inhibition of cell growth measured after 48 hrs by MTT assay; type: functional, cell-based; method in brief: as §1
HL-60 [13] = assay: Induction of autophagy in human HL-60 cells assessed as increase in LC3-II protein level at 10 uM measured up to 1 hr by Immunoblotting analysis; type: functional, cell-based
HL-60 [14] = assay: Induction of autophagy in human HL-60 cells assessed as increase in p62 protein level at 10 uM […] by Immunoblotting analysis; type: functional, cell-based
KYSE-520 cell line [15] = assay: Cytotoxicity against human KYSE520 cells assessed as inhibition of cell growth measured after 72 hrs by alamar blue viability assay; type: functional, cell-based; conditions: KYSE-520, 72 h
Method in brief: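 KYSE-520 oesophageal cells were exposed to at least 8 increasing concentrations for 48 h or 72 h. Viability was read out to give IC50, as the mean ± SD of at least three independent experiments.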

A549 = assay: Cytotoxicity against human A549 cells assessed as inhibition of cell growth measured after 48 hrs by MTT assay; type: functional, cell-based; conditions: A549, 48 h
[16] = Ratio of IC50 for cytotoxicity against human […] assessed as inhibition of cell growth measured after 48 hrs to IC50 for cytotoxicity against human A2780 cells assessed as inhibition of cell growth measured after 48 hrs; type: functional
Method in brief: (§5)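 MTT assay: cells exposed to increasing compound concentrations for 48 h. Lines were A2780 and its P-gp-overexpressing A2780AD counterpart, and HeLa and HeLa β3 (tubulin β3-overexpressing). IC50 is the mean ± SD of three independent experiments. R/S is the IC50 in the resistant line divided by that in the parental line.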

SCC-4 [17] = assay: Induction of autophagy in human SCC-4 cells assessed as increase in LC3-II to LC3-I ratio at 10 uM incubated for 30 mins in presence of EBSS followed by compound addition and measured after 3 hrs by Western blot analysis; type: functional, cell-based
Method in brief: (§6)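 SCC4 cells were pre-incubated with or without EBSS for 30 min, then given 10 μM compound, with 10 μM chloroquine as reference, for 3 h. LC3-I/II was assessed by Western blot with GAPDH loading control. The LC3-II/LC3-I ratio came from densitometry, as mean ± SEM of four experiments, with an unpaired one-tailed t-test.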

SCC-4 [18] = assay: Induction of autophagy in human SCC-4 cells assessed as increase in LC3-II to LC3-I ratio at 10 uM in absence of EBSS measured after 3 hrs by Western blot analysis; type: functional, cell-based; method in brief: as §6
[19] = Ratio of IC50 for cytotoxicity against human HeLa cells overexpressing tubulin beta3 assessed as inhibition of cell growth measured after 48 hrs to IC50 for cytotoxicity against human HeLa cells assessed as inhibition of cell growth measured after 48 hrs; type: functional; method in brief: as §5
Emu-TCL1 = assay: Induction of apoptosis in mouse Emu-TCL1 cells model of CLL assessed as mitochondrial membrane depolarization at 10 uM after 48 hrs by TMRM dye based flow cytometric analysis; type: functional, cell-based
Method in brief: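 Splenocytes from Eμ-TCL1 leukaemic mice were treated with 10 μM or DMSO vehicle for 48 h, then TMRM-loaded. Flow cytometry gave the percentage of TMRM-low cells as mean ± SD (n = 3).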

HeLa [20] = assay: Cytotoxicity against human HeLa cells assessed as inhibition of cell growth measured after 48 hrs by MTT assay; type: functional, cell-based; method in brief: as §1
Ca9-22 = assay: Cytotoxicity against human Ca9-22 cells assessed as reduction in cell viability measured after 48 hrs by alamar blue viability assay; type: functional, cell-based; conditions: Ca9-22, 48 h; method in brief: as §3
OE33 = assay: Cytotoxicity against human OE33 cells assessed as inhibition of cell growth measured after 72 hrs by MTT assay; type: functional, cell-based; conditions: OE33, 72 h
Method in brief: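 Oesophageal adenocarcinoma lines were exposed to at least 8 increasing concentrations for 72 h. Viability was measured by MTT. IC50 is the mean ± SD of at least three independent experiments.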

NIH3T3 = assay: Cytotoxicity against mouse NIH3T3 cells assessed as inhibition of cell growth measured after 24 hrs by neutral red uptake assay; type: functional, cell-based; conditions: NIH3T3, 24 h; method in brief: as §4
[21] = Induction of Pro-apoptosis in human HL-60 cells assessed as increase in apoptotic cells at 25 uM after 24 hrs by TMRM dye based flow cytometric analysis; type: functional
[22] = Induction of Pro-apoptosis in human HL-60 cells assessed as increase in apoptotic cells at 10 uM after 24 hrs by TMRM dye based flow cytometric analysis; type: functional

With `CCN(CC)CCCC(C)NC(=O)OC1=C(c2cccc3ncccc23)Oc2cc3ccccc3cc2-n2cccc21` (racemic) the IC50 (A2780 [1]) was 1210 nM, the Activity (SCC-4 [2]) was “Active” and the inhibition [3] was “Active”. For the same compound, the Activity (HL-60 [4]) was “Active”, the Activity (KYSE-520 cell line [5]) was “Active” and the IC50 [6] was 1500 nM. For the same compound, the EC50 at 24 h [7] was 45 µM, the Activity (Tubulin (Homo sapiens)) was “Active” and the IC50 (SCC-4 [8]) was 910 nM. The Activity [9] was “>=70%”, the Activity (SCC-4 [10]) was “Active” and the IC50 (A2780 [11]) was 1030 nM. For the same compound, the IC50 (HeLa [12]) was 661 nM, the Activity (HL-60 [13]) was “Active” and the Activity (HL-60 [14]) was “Active”. The IC50 (KYSE-520 cell line [15]) was 41.9 µM, the IC50 (A549) was 1380 nM and the “Ratio IC50” value [16] was 1.18. The Activity (SCC-4 [17]) was “Active”, the Activity (SCC-4 [18]) was “Active” and the “Ratio IC50” value [19] was 0.72. For the same compound, the Activity (Emu-TCL1) was “Active”, the IC50 (HeLa [20]) was 921 nM and the IC50 (Ca9-22) was 2000 nM. For the same compound, the IC50 (OE33) was 1380 nM and the EC50 (NIH3T3) was 6 µM.
For `CC(=O)OC1=C(c2cccc3ccccc23)Oc2ccc(N3CCN(C)CC3)cc2-n2cccc21`, the Activity [9] was less than 30%, the Activity (Emu-TCL1) was “Active” and the EC50 (NIH3T3) was 45 µM.
For `COc1cc([C@@H]2c3cc4c(cc3[C@H](O)[C@H]3COC(=O)[C@H]23)OCO4)cc(OC)c1OC` [PODOFILOX], the IC50 (A2780 [1]) was 20 nM, the Activity (Tubulin (Homo sapiens)) was “Active” and the IC50 (A2780 [11]) was 15 nM. The IC50 (HeLa [12]) was 14 nM, the IC50 (A549) was 12 nM and the “Ratio IC50” value [16] was 1.33. The “Ratio IC50” value [19] was 0.82 and the IC50 (HeLa [20]) was 17 nM.
In the case of `CC(C)(C)OC(=O)N1CCC(C(=O)OC2=C(c3cccc4ncccc34)Oc3cc4ccccc4cc3-n3cccc32)CC1`, the Activity [9] is reported as “>=30%”, the Activity (Emu-TCL1) is reported as “Active” and the EC50 (NIH3T3) is reported as 6 µM.
For `CC(=O)OC1=C(c2cccc3ccccc23)Oc2ccc(C)cc2-n2cccc21`, the Activity [21] was “>=50%”, the Activity [22] was less than 30% and the EC50 (NIH3T3) was 0.3 µM.
With `CN(C)C(=O)OC1=C(c2cccc3ccccc23)Oc2ccc(Cl)cc2-n2cccc21` the Activity [21] was “>=50%” and the Activity [22] was “>=50%”.
For `CC(=O)OC1=C(c2cccc3cccnc23)Oc2cc3ccccc3cc2-n2cccc21`, the Activity (SCC-4 [2]) was “Active”, the IC50 (SCC-4 [8]) was 130 nM and the Activity [9] was “>=70%”. For the same compound, the Activity (SCC-4 [10]) was “Active”, the Activity (SCC-4 [17]) was “Active” and the Activity (SCC-4 [18]) was “Active”.
For `CC(=O)OC1=C(c2cccc3ccccc23)Oc2cc3ccccc3cc2-n2cccc21`, the inhibition [3] was “Active”, the Activity (HL-60 [4]) was “Active” and the Activity [9] was “>=70%”. For the same compound, the Activity (HL-60 [13]) was “Active”, the Activity (HL-60 [14]) was “Active” and the Activity [22] was “>=50%”. The Activity (Emu-TCL1) was “Active”.
